The text below walks through data of ChEMBL document CHEMBL1671718, “Anti-Pseudomonas activity of frog skin antimicrobial peptides in a Caenorhabditis elegans infection model: a plausible mode of action in vitro and in vivo” (Antimicrob Agents Chemother, 2010).

For data set [1], the system named is Pseudomonas aeruginosa. The data set can be described thus: Antibacterial activity against multidrug-resistant Pseudomonas aeruginosa clinical isolate by broth microdilution method. Format: functional. The essentials: (§1)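 Adapted CLSI broth microdilution in Mueller-Hinton broth; mid-log bacteria at 2 × 10^6 CFU/ml mixed 1:1 with peptide dilutions (2-fold series from 20% ethanol stocks, 1–64 μM). Growth read by absorbance at 595 nm after 18–20 h at 37°C; MIC = lowest concentration giving 100% growth inhibition.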

Data set [2] relates to Pseudomonas aeruginosa. The data set can be described thus: Bactericidal activity against multidrug-resistant Pseudomonas aeruginosa clinical isolate assessed as concentration required for >= 3 log10 CFU/ml reduction in viable bacteria in phosphate-buffer saline containing 150 mM sodium salt after 90 mins. Format: functional. Particulars: 1.5 h. The essentials:
(§2)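 Exponential-phase bacteria resuspended at 1 × 10^7 CFU/ml in MHB or PBS; 10 μl incubated with 2-fold peptide dilutions (2–64 μM) in 100 μl, 37°C, 90 min, then plated on LB agar and counted after overnight growth. Value = concentration giving ≥3 log10 CFU/ml reduction. Solvent control 0.6% ethanol.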

For data set [3], the system named is Pseudomonas aeruginosa. Put plainly: Antibacterial activity against multidrug-resistant Pseudomonas aeruginosa clinical isolate infected in Caenorhabditis elegans assessed as worm survival at 0.01 nM after 48 hrs. Format: functional, organism-based.
The nature of data set [4]: Toxicity in human RBC assessed as hemolytic activity upto 64 uM. Type of data set: cell-based. Particulars: erythrocyte. The essentials:
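Fresh erythrocytes from healthy human donors, washed three times in 0.9% NaCl, used as a 5% (vol/vol) final suspension. Peptides were dissolved in 20% ethanol and tested at 2 to 64 μM, with agitation at 37°C for 40 min. Hemoglobin release was read as supernatant absorbance at 540 nm. The blank was solvent at 0.6% final; hypotonic lysis gave 100%.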

Data set [5] deals with Pseudomonas aeruginosa. The data set can be described thus: Bactericidal activity against multidrug-resistant Pseudomonas aeruginosa clinical isolate assessed as concentration required for >= 3 log10 CFU/ml reduction in viable bacteria in Mueller-Hinton broth after 90 mins. Particulars: 1.5 h. Format: functional. The essentials:
as §2

The test system of data set [6] is Pseudomonas aeruginosa. Put plainly: Antibacterial activity against multidrug-resistant Pseudomonas aeruginosa clinical isolate assessed as reduction in viable bacterial count at MIC after 5 mins by time-kill analysis. Type of data set: functional. The essentials: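 Bacteria grown in MHB at 37°C, diluted into PBS (about 1 × 10^5 CFU in 100 μl), incubated at 37°C with peptide at its MIC; 10 μl samples taken at intervals, diluted in MHB, plated on LB agar, CFU counted after overnight growth. Controls untreated or 0.6% ethanol solvent; three independent experiments, mean ± SD.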

In data set [7] the test system is Pseudomonas aeruginosa. Put plainly: Antibacterial activity against Pseudomonas aeruginosa ATCC 15692 by broth microdilution method. Type of data set: functional. The essentials: as §1
The subject of data set [8] is Pseudomonas aeruginosa. Put plainly: Induction of membrane permeation on multidrug-resistant Pseudomonas aeruginosa clinical isolate infected in Caenorhabditis elegans assessed as increase in membrane permeability assessed as increase in membrane permeability by Sytox green dye influx assay. Type of data set: functional, organism-based. The essentials: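 N2 adults infected 16 h, washed in M9, held about 24 h at 25°C on K medium agar to expand gut bacteria (about 1,000 CFU/worm). 200 worms per well in 300 μl K medium with 1 μM Sytox Green, 5 min in the dark; 10 nM peptide added, fluorescence (485/535 nm) read at 25°C until plateau (about 40 min). Controls: 0.3% ethanol-treated infected worms and uninfected worms; two experiments.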

In data set [9] the test system is Pseudomonas aeruginosa. Put plainly: Antibacterial activity against multidrug-resistant Pseudomonas aeruginosa clinical isolate infected in Caenorhabditis elegans assessed as increase in worm survival within 6 days agar plate assay relative to untreated worm. Type of data set: functional. The essentials: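 Worms infected 6 h, washed in M9, 15 per 3.5-cm NGM plate with E. coli OP50, moved daily to fresh plates freshly spread with 200 μl of 0.5 nM peptide. Death scored as absence of touch-provoked movement over 6 days versus untreated infected worms; at least three experiments.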

Data set [10] has as its system Pseudomonas aeruginosa. The data set can be described thus: Antibacterial activity against Pseudomonas aeruginosa ATCC 15692 expressing GFP infected in Caenorhabditis elegans assessed as reduction in viable bacterial count in intestinal lumen after 90 mins by fluorescence microscopy. Format: functional, organism-based. The essentials:
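Nematodes infected 16 h with GFP-expressing ATCC 15692 (plasmid pSMC21, ampicillin-selected), moved to OP50 NGM plates with or without 0.5 nM peptide; after 90 min, gut fluorescence viewed by epifluorescence stereomicroscopy (GFP2 filter, ×60).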

In data set [11] the test system is Pseudomonas aeruginosa. The data set can be described thus: Antibacterial activity against multidrug-resistant Pseudomonas aeruginosa clinical isolate infected in Caenorhabditis elegans assessed as increase in worm survival at 0.3 nM after 40 hrs relative untreated control. Format: functional. The essentials: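 N2 young adults infected 6 h at 25°C on modified NGM lawns of clinical isolate, washed in M9, 15 worms/well in 50 μl S medium with E. coli OP50 plus peptide (0.3 or 0.01 nM depending on peptide); 40 h at 25°C. Dead = no movement or muscle tone; at least three experiments, mean ± SD.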

The test system of data set [12] is Escherichia coli. Put plainly: Induction of membrane permeation on GFP expressing Escherichia coli OP50 infected in Caenorhabditis elegans assessed as increase in membrane permeability assessed as increase in membrane permeability after 16 hrs post dose by Sytox green dye influx assay. Format: functional, organism-based.
The subject of data set [13] is Pseudomonas aeruginosa. Put plainly: Antibacterial activity against multidrug-resistant Pseudomonas aeruginosa clinical isolate infected in Caenorhabditis elegans assessed as reduction in viable bacterial count in intestinal lumen after 24 hrs by agar plate assay relative to untreated worm. Type of data set: functional. The essentials:
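Worms infected 6 h, then on OP50 NGM plates with 0.5 nM peptide added. Before and after 1 day, 10 worms per replicate washed three times in M9 with 20 μg/ml gentamicin, lysed in M9–1% Triton X-100, and plated on LB with 100 μg/ml ampicillin; CFU counted after overnight growth at 37°C. At least three experiments.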

Data set [14] in a line: Toxicity in human RBC assessed as hemolytic activity at 64 uM. Type of data set: cell-based, Erythrocyte. The settings on record: red blood cells, read-out: Activity.
Data set [15] is described as follows: Toxicity in human RBC assessed as hemolytic activity <32 to 64 uM. Format: cell-based. Particulars: erythrocyte.
The test system of data set [16] is Caenorhabditis elegans. The data set can be described thus: Toxicity in multidrug-resistant Pseudomonas aeruginosa clinical isolate infected Caenorhabditis elegans induction of worm mortality at >0.01 nM after 48 hrs. Type of data set: organism-based. Particulars: in vivo.
Data set [17] in a line: Toxicity in human RBC assessed as hemolytic activity at 32 uM. Type of data set: cell-based, Erythrocyte. Particulars: red blood cells, read-out: Activity.

In brackets after ≈: the same amount, converted by molar mass. Activity calls are given as the source filed them. The rule behind the calls is not given here. Where a SMILES comes first, the peptide text is derived from it. Where only a bound is given, the exact number is not on record here.

`CC[C@H](C)[C@H](NC(=O)CN)C(=O)N[C@@H](Cc1ccccc1)C(=O)N[C@@H](CO)C(=O)N[C@@H](CCCCN)C(=O)N[C@@H](CC(C)C)C(=O)N[C@@H](C)C(=O)NCC(=O)N[C@@H](CCCCN)C(=O)N[C@@H](CCCCN)C(=O)N[C@H](C(=O)N[C@@H](CCCCN)C(=O)N[C@@H](CC(N)=O)C(=O)N[C@@H](CC(C)C)C(=O)N[C@@H](CC(C)C)C(=O)N[C@H](C(=O)N[C@@H](CO)C(=O)NCC(=O)N[C@@H](CC(C)C)C(=O)N[C@@H](CCCCN)C(=O)NCC(N)=O)[C@@H](C)CC)[C@@H](C)CC` (H-GIFSKLAGKKIKNLLISGLKG-NH2): the results for the MIC in data set [1], in data set [2] and in data set [5] were 4 µM (≈ 8.74 µg/mL), 4 µM and 16 µM (≈ 35 µg/mL), respectively. Also, the result in data set [3] was inactive. Besides, in data set [4], the Activity entry is “Non-toxic”. For the same molecule, the CFU/ml in [6] is 998000.

Consider `CC[C@H](C)[C@H](NC(=O)CN)C(=O)N[C@@H](Cc1ccccc1)C(=O)N[C@@H](CO)C(=O)N[C@@H](CCCCN)C(=O)N[C@@H](CC(C)C)C(=O)N[C@@H](C)C(=O)NCC(=O)N[C@@H](CCCCN)C(=O)N[C@@H](CCCCN)C(=O)N[C@@H](CC(C)C)C(=O)N[C@@H](CCCCN)C(=O)N[C@@H](CC(N)=O)C(=O)N[C@@H](CC(C)C)C(=O)N[C@@H](CC(C)C)C(=O)N[C@H](C(=O)N[C@@H](CO)C(=O)NCC(N)=O)[C@@H](C)CC` (H-GIFSKLAGKKLKNLLISG-NH2), for which the minimal inhibitory concentration (MIC) amounted to 8 µM (≈ 15.1 µg/mL) in data set [1], 8 µM (≈ 15.1 µg/mL) in data set [7], 16 µM in data set [2] and 64 µM (≈ 121 µg/mL) in [5]. Further, the result in [8] and in data set [10] was Active. The outcome in data set [3] and in data set [12] was inactive. The Activity result in data set [4] was “Non-toxic”. The figures for the “fold change (FC)” value in data set [9], in [11] and in data set [13] were 2, 4 and 5, respectively. In addition, the CFU/ml in data set [6] was found to be 950000.

Regarding `CC[C@H](C)[C@H](NC(=O)CNC(=O)[C@H](CO)NC(=O)[C@H](CC(C)C)NC(=O)[C@@H](NC(=O)[C@H](CCCCN)NC(=O)CNC(=O)[C@@H](NC(=O)[C@H](CC(C)C)NC(=O)[C@@H]1CCCN1C(=O)[C@H](CC(C)C)NC(=O)[C@@H](N)Cc1ccccc1)[C@@H](C)CC)C(C)C)C(=O)N[C@@H](CC(C)C)C(N)=O` (H-FLPLIGKVLSGIL-NH2), the MIC in [1], in data set [2] and in data set [5] was greater than 64 µM in each case. The result in data set [3] was inactive. Moreover, the hemolysis at 64 µM in [14] amounted to 12%. Also, the Activity result in data set [15] is reported as “Non-toxic”.

Take `CC[C@H](C)[C@H](NC(=O)[C@H](CCCNC(=N)N)NC(=O)CNC(=O)[C@H](CC(C)C)NC(=O)[C@H](Cc1ccccc1)NC(=O)[C@H](CCCCN)NC(=O)[C@H](CO)NC(=O)[C@H](Cc1ccccc1)NC(=O)[C@H](Cc1c[nH]c2ccccc12)NC(=O)[C@H](CCC(N)=O)NC(=O)[C@@H](NC(=O)[C@@H](N)Cc1ccccc1)C(C)C)C(=O)N[C@@H](CC(C)C)C(N)=O` [TEMPORIN L] (H-FVQWFSKFLGRIL-NH2): the MIC in [1] was 64 µM (≈ 105 µg/mL); in [2], 16 µM; in data set [5] it was greater than 64 µM. In data set [3], the outcome was inactive. Further, in data set [16], the Activity entry was “Toxic”.

Turning to `CC[C@H](C)[C@H](NC(=O)[C@@H]1CCCN1C(=O)[C@H](CC(C)C)NC(=O)[C@@H](N)CC(C)C)C(=O)N[C@H](C(=O)NCC(=O)N[C@@H](CC(N)=O)C(=O)N[C@@H](CC(C)C)C(=O)N[C@@H](CC(C)C)C(=O)N[C@@H](CCCCN)C(=O)N[C@@H](CO)C(=O)N[C@@H](CC(C)C)C(=O)N[C@@H](CC(C)C)C(N)=O)C(C)C` (H-LLPIVGNLLKSLL-NH2), the MIC in data set [1], in [7], in data set [2] and in [5] was greater than 64 µM throughout. Besides, the hemolysis at 32 µM in data set [17] was determined as 5%. Moreover, the result in data set [3] was inactive. The result in data set [10] and in data set [13] was Active. Besides, the “fold change (FC)” value in data set [11] turned out to be 4. Also, in [15], the Activity result is “Non-toxic”.
